ChEMBL document CHEMBL4689842, “EUbOPEN Chemogenomics Library wave 1” (2021)

Test system: HEK-293T
Assay: Multiplex assay against HEK293T;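 as to Population Tubulin-Different-Phenotype (%): share of the cells with healthy nuclei that show this phenotype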
Assay type: toxicity, cell-based
Settings: human
Outline: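 Four dyes were applied at seeding to live cells: Hoechst33342, BioTracker Green Microtubule Cytoskeleton Dye, MitoTracker Red and Annexin V Alexa Fluor 680. Imaging after compound addition used a CQ1 microscope at 37°C and 5% CO2. CellPathfinder machine-learning gating then sorted cells into Hoechst high-intensity objects or normal cells, normal cells into healthy, pyknosed or fragmented nuclei, and pyknosed cells into mitotic or apoptotic, with tubulin, mitochondrial-mass and membrane-permeability phenotypes given as per cents of healthy-nucleus cells.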

[1] = 12 h, 1 µM, compound concentration 1 uM, replicate 1
[2] = 12 h, 1 µM, compound concentration 1 uM, replicate 2
[3] = 12 h, 10 µM, compound concentration 10 uM, replicate 1
[4] = 12 h, 10 µM, compound concentration 10 uM, replicate 2
[5] = 24 h, 1 µM, compound concentration 1 uM, replicate 1
[6] = 24 h, 1 µM, compound concentration 1 uM, replicate 2
[7] = 24 h, 10 µM, compound concentration 10 uM, replicate 1
[8] = 24 h, 10 µM, compound concentration 10 uM, replicate 2
[9] = 48 h, 1 µM, compound concentration 1 uM, replicate 1
[10] = 48 h, 1 µM, compound concentration 1 uM, replicate 2
[11] = 48 h, 10 µM, compound concentration 10 uM, replicate 1
[12] = 48 h, 10 µM, compound concentration 10 uM, replicate 2

CN(C)C(=O)C(CCN1CCC(O)(c2ccc(Cl)cc2)CC1)(c1ccccc1)c1ccccc1.Cl [LOPERAMIDE HYDROCHLORIDE]
Population Apoptotic (%) [1]: 70% | Population Fragmented Nuclei (%) [1]: 10% | Population Healthy Nuclei (%) [1]: 37% | Population Hoechst High Intensity Objects (%) [1]: 16% | Population Membrane Permeable-Phenotype (%) [1]: 2% | Population Mitochondria Different-Phenotype (%) [1]: 92% | Population Mitotic Cells (%) [1]: 29% | Population Normal (%) [1]: 83% | Population Pyknosed Nuclei (%) [1]: 51% | Population Tubulin-Different-Phenotype (%) [1]: 83% | Total Cell Count [1]: 254 | Population Apoptotic (%) [2]: 56% | Population Fragmented Nuclei (%) [2]: 4% | Population Healthy Nuclei (%) [2]: 30% | Population Hoechst High Intensity Objects (%) [2]: 0% | Population Membrane Permeable-Phenotype (%) [2]: 6% | Population Mitochondria Different-Phenotype (%) [2]: 95% | Population Mitotic Cells (%) [2]: 43% | Population Normal (%) [2]: 99% | Population Pyknosed Nuclei (%) [2]: 65% | Population Tubulin-Different-Phenotype (%) [2]: 85% | Total Cell Count [2]: 208 | Population Apoptotic (%) [3]: 91% | Population Fragmented Nuclei (%) [3]: 10% | Population Healthy Nuclei (%) [3]: 7% | Population Hoechst High Intensity Objects (%) [3]: 20% | Population Membrane Permeable-Phenotype (%) [3]: 0% | Population Mitochondria Different-Phenotype (%) [3]: 100% | Population Mitotic Cells (%) [3]: 8% | Population Normal (%) [3]: 79% | Population Pyknosed Nuclei (%) [3]: 82% | Population Tubulin-Different-Phenotype (%) [3]: 86% | Total Cell Count [3]: 258 | Population Apoptotic (%) [4]: 98% | Population Fragmented Nuclei (%) [4]: 6% | Population Hoechst High Intensity Objects (%) [4]: 15% | Population Mitotic Cells (%) [4]: 1% | Population Normal (%) [4]: 84% | Population Pyknosed Nuclei (%) [4]: 86% | Population Tubulin-Different-Phenotype (%) [4]: 70% | Total Cell Count [4]: 158 | Population Apoptotic (%) [5]: 73% | Population Fragmented Nuclei (%) [5]: 11% | Population Healthy Nuclei (%) [5]: 35% | Population Hoechst High Intensity Objects (%) [5]: 16% | Population Membrane Permeable-Phenotype (%) [5]: 1% | Population Mitochondria Different-Phenotype (%) [5]: 90% | Population Mitotic Cells (%) [5]: 26% | Population Normal (%) [5]: 83% | Population Pyknosed Nuclei (%) [5]: 53% | Population Tubulin-Different-Phenotype (%) [5]: 80% | Total Cell Count [5]: 259 | Population Apoptotic (%) [6]: 65% | Population Fragmented Nuclei (%) [6]: 3% | Population Healthy Nuclei (%) [6]: 48% | Population Hoechst High Intensity Objects (%) [6]: 0% | Population Membrane Permeable-Phenotype (%) [6]: 3% | Population Mitochondria Different-Phenotype (%) [6]: 94% | Population Mitotic Cells (%) [6]: 34% | Population Normal (%) [6]: 99% | Population Pyknosed Nuclei (%) [6]: 47% | Population Tubulin-Different-Phenotype (%) [6]: 89% | Total Cell Count [6]: 242 | Population Apoptotic (%) [7]: 88% | Population Fragmented Nuclei (%) [7]: 16% | Population Healthy Nuclei (%) [7]: 8% | Population Hoechst High Intensity Objects (%) [7]: 23% | Population Membrane Permeable-Phenotype (%) [7]: 0% | Population Mitochondria Different-Phenotype (%) [7]: 100% | Population Mitotic Cells (%) [7]: 11% | Population Normal (%) [7]: 76% | Population Pyknosed Nuclei (%) [7]: 75% | Population Tubulin-Different-Phenotype (%) [7]: 73% | Total Cell Count [7]: 297 | Population Apoptotic (%) [8]: 96% | Population Fragmented Nuclei (%) [8]: 7% | Population Hoechst High Intensity Objects (%) [8]: 12% | Population Mitochondria Different-Phenotype (%) [8]: 91% | Population Mitotic Cells (%) [8]: 3% | Population Normal (%) [8]: 87% | Population Pyknosed Nuclei (%) [8]: 84% | Population Tubulin-Different-Phenotype (%) [8]: 75% | Total Cell Count [8]: 162 | Population Apoptotic (%) [9]: 75% | Population Fragmented Nuclei (%) [9]: 16% | Population Healthy Nuclei (%) [9]: 45% | Population Hoechst High Intensity Objects (%) [9]: 16% | Population Membrane Permeable-Phenotype (%) [9]: 0% | Population Mitochondria Different-Phenotype (%) [9]: 86% | Population Mitotic Cells (%) [9]: 24% | Population Normal (%) [9]: 83% | Population Pyknosed Nuclei (%) [9]: 37% | Population Tubulin-Different-Phenotype (%) [9]: 80% | Total Cell Count [9]: 322 | Population Apoptotic (%) [10]: 71% | Population Fragmented Nuclei (%) [10]: 6% | Population Healthy Nuclei (%) [10]: 69% | Population Hoechst High Intensity Objects (%) [10]: 3% | Population Membrane Permeable-Phenotype (%) [10]: 1% | Population Mitochondria Different-Phenotype (%) [10]: 83% | Population Mitotic Cells (%) [10]: 28% | Population Normal (%) [10]: 96% | Population Pyknosed Nuclei (%) [10]: 23% | Population Tubulin-Different-Phenotype (%) [10]: 89% | Total Cell Count [10]: 305 | Population Apoptotic (%) [11]: 85% | Population Fragmented Nuclei (%) [11]: 25% | Population Healthy Nuclei (%) [11]: 0% | Population Hoechst High Intensity Objects (%) [11]: 24% | Population Membrane Permeable-Phenotype (%) [11]: 0% | Population Mitochondria Different-Phenotype (%) [11]: 100% | Population Mitotic Cells (%) [11]: 14% | Population Normal (%) [11]: 75% | Population Pyknosed Nuclei (%) [11]: 73% | Population Tubulin-Different-Phenotype (%) [11]: 0% | Total Cell Count [11]: 315 | Population Apoptotic (%) [12]: 98% | Population Fragmented Nuclei (%) [12]: 9% | Population Healthy Nuclei (%) [12]: 7% | Population Hoechst High Intensity Objects (%) [12]: 19% | Population Mitochondria Different-Phenotype (%) [12]: 90% | Population Mitotic Cells (%) [12]: 1% | Population Normal (%) [12]: 80% | Population Pyknosed Nuclei (%) [12]: 82% | Population Tubulin-Different-Phenotype (%) [12]: 72% | Total Cell Count [12]: 181
